Reference: publication PMC5615838 (Toxicology Reports, 2016)

How the values were obtained:
[1] = target: hERG (Homo sapiens, UniProt Q12809); assay: hERG electrophysiology; type: cell-based
[2] = toxicokinetics in 90-day toxicity study; type: in vivo, rat; settings: for AUC(0-t) / Cmax: female, rat, plasma, po; for AUC(0-t): AUC0-24h
Procedure, shortened: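 In the 90-day dietary study (10, 30, 100 mg/kg bw/day), plasma taken at 6 time points over 24 h on Day 7, Week 6 and Week 13, assayed by validated LC-MS/MS. […] Accumulation ratio = AUC0-24h at Week 6 or 13 / Day 7.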

[3] = Sprague-Dawley [Crl:CD(SD)], 10 mg/kg, Day 7, 10 mg/kg bw, F
[4] = Sprague-Dawley [Crl:CD(SD)], 10 mg/kg, Week 13, 10 mg/kg bw, F
[5] = Sprague-Dawley [Crl:CD(SD)], 30 mg/kg, Day 7, 30 mg/kg bw, F
[6] = Sprague-Dawley [Crl:CD(SD)], 30 mg/kg, Week 13, 30 mg/kg bw, F
[7] = Sprague-Dawley [Crl:CD(SD)], 100 mg/kg, Day 7, 100 mg/kg bw, F
[8] = Sprague-Dawley [Crl:CD(SD)], 100 mg/kg, Week 13, 100 mg/kg bw, F

hERG, sequence (Q12809 whole entry): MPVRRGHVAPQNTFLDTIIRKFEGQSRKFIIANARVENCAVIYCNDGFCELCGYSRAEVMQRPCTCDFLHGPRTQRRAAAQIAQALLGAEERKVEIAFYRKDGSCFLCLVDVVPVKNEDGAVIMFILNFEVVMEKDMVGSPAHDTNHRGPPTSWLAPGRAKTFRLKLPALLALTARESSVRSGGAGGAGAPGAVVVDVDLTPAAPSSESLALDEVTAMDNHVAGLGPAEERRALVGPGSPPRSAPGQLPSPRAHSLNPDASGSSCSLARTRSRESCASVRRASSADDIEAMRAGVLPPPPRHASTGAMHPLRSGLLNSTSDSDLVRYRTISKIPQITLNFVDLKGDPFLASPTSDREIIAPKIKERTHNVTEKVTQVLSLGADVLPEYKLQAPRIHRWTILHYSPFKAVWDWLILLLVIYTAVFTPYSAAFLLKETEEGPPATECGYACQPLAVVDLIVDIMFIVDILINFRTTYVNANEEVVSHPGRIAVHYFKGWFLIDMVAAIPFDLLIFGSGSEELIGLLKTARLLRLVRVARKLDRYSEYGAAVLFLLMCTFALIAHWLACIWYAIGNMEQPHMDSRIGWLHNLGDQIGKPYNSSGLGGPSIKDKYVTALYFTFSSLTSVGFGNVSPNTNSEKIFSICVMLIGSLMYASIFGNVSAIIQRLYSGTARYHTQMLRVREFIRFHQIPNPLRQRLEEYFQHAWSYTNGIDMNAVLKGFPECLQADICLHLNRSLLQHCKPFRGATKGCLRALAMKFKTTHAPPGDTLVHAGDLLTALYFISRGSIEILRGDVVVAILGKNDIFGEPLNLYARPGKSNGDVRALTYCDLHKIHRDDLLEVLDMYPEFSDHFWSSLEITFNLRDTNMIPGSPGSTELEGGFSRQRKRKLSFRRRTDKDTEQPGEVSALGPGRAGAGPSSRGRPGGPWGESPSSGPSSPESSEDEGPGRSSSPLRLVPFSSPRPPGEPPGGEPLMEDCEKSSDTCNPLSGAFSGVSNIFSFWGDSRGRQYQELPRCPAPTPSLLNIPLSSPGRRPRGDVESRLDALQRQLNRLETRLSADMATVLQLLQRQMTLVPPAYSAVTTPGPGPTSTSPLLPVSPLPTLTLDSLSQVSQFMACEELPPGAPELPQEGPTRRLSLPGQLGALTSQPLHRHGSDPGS

With `Cc1noc(C)c1Cn1cc(N2C(=O)CN(Cc3cccc(O)c3)C2=O)cn1` [S6821, 3-(1-((3,5-dimethylisoxazol-4-yl)methyl)-1H-pyrazol-4-yl)-1-(3-hydroxybenzyl)imidazolidine-2,4-dione] the inhibition at 10 µM [1] was under 10%, the “Cmax and AUC0-24h higher than predicted from a linear relationship” value ([2]; 100 mg/kg bw/day, females) was about 1.3 fold and the “Cmax and AUC0-24h lower than predicted from a linear relationship” value ([2]; 100 mg/kg bw/day, males) was about 32%. For the same compound, the AUC0-24h/dose ([2]; Day 7, 10 mg/kg bw, F) was 12.2 ng·h/mL/mg/kg, the “AUC0-24h Ratio” value ([2]; Day 7, 10 mg/kg bw, F) was 1 and the “Cmax Ratio” value ([2]; Day 7, 10 mg/kg bw, F) was 1. The AUC0-24h/dose ([2]; Day 7, 10 mg/kg bw, M) was 11.8 ng·h/mL/mg/kg, the “AUC0-24h Ratio” value ([2]; Day 7, 10 mg/kg bw, M) was 1 and the “Cmax Ratio” value ([2]; Day 7, 10 mg/kg bw, M) was 1. For the same compound, the AUC0-24h/dose ([2]; Day 7, 30 mg/kg bw, F) was 14.5 ng·h/mL/mg/kg, the “AUC0-24h Ratio” value ([2]; Day 7, 30 mg/kg bw, F) was 3.5 and the “Cmax Ratio” value ([2]; Day 7, 30 mg/kg bw, F) was 3.8. The AUC0-24h/dose ([2]; Day 7, 30 mg/kg bw, M) was 9.83 ng·h/mL/mg/kg, the “AUC0-24h Ratio” value ([2]; Day 7, 30 mg/kg bw, M) was 2.5 and the “Cmax Ratio” value ([2]; Day 7, 30 mg/kg bw, M) was 2.8. The AUC0-24h/dose ([2]; Day 7, 100 mg/kg bw, F) was 15.0 ng·h/mL/mg/kg, the “AUC0-24h Ratio” value ([2]; Day 7, 100 mg/kg bw, F) was 12.3 and the “Cmax Ratio” value ([2]; Day 7, 100 mg/kg bw, F) was 13.7. The AUC0-24h/dose ([2]; Day 7, 100 mg/kg bw, M) was 8.44 ng·h/mL/mg/kg, the “AUC0-24h Ratio” value ([2]; Day 7, 100 mg/kg bw, M) was 7.2 and the “Cmax Ratio” value ([2]; Day 7, 100 mg/kg bw, M) was 6.8. The “ACUM Ratio” value ([2]; Week 6, 10 mg/kg bw, F) was 0.93, the AUC0-24h/dose ([2]; Week 6, 10 mg/kg bw, F) was 11.3 ng·h/mL/mg/kg and the “AUC0-24h Ratio” value ([2]; Week 6, 10 mg/kg bw, F) was 1. For the same compound, the “Cmax Ratio” value ([2]; Week 6, 10 mg/kg bw, F) was 1, the “ACUM Ratio” value ([2]; Week 6, 10 mg/kg bw, M) was 1.07 and the AUC0-24h/dose ([2]; Week 6, 10 mg/kg bw, M) was 12.6 ng·h/mL/mg/kg. For the same compound, the “AUC0-24h Ratio” value ([2]; Week 6, 10 mg/kg bw, M) was 1, the “Cmax Ratio” value ([2]; Week 6, 10 mg/kg bw, M) was 1 and the “ACUM Ratio” value ([2]; Week 6, 30 mg/kg bw, F) was 0.76. The AUC0-24h/dose ([2]; Week 6, 30 mg/kg bw, F) was 11.0 ng·h/mL/mg/kg, the “AUC0-24h Ratio” value ([2]; Week 6, 30 mg/kg bw, F) was 2.9 and the “Cmax Ratio” value ([2]; Week 6, 30 mg/kg bw, F) was 2.8. The “ACUM Ratio” value ([2]; Week 6, 30 mg/kg bw, M) was 0.99, the AUC0-24h/dose ([2]; Week 6, 30 mg/kg bw, M) was 9.77 ng·h/mL/mg/kg and the “AUC0-24h Ratio” value ([2]; Week 6, 30 mg/kg bw, M) was 2.3. For the same compound, the “Cmax Ratio” value ([2]; Week 6, 30 mg/kg bw, M) was 2.3, the “ACUM Ratio” value ([2]; Week 6, 100 mg/kg bw, F) was 0.87 and the AUC0-24h/dose ([2]; Week 6, 100 mg/kg bw, F) was 13.0 ng·h/mL/mg/kg. For the same compound, the “AUC0-24h Ratio” value ([2]; Week 6, 100 mg/kg bw, F) was 11.5, the “Cmax Ratio” value ([2]; Week 6, 100 mg/kg bw, F) was 15.1 and the “ACUM Ratio” value ([2]; Week 6, 100 mg/kg bw, M) was 0.90. For the same compound, the AUC0-24h/dose ([2]; Week 6, 100 mg/kg bw, M) was 7.58 ng·h/mL/mg/kg, the “AUC0-24h Ratio” value ([2]; Week 6, 100 mg/kg bw, M) was 6.0 and the “Cmax Ratio” value ([2]; Week 6, 100 mg/kg bw, M) was 4.1. The “ACUM Ratio” value ([2]; Week 13, 10 mg/kg bw, F) was 1.02, the AUC0-24h/dose ([2]; Week 13, 10 mg/kg bw, F) was 12.5 ng·h/mL/mg/kg and the “AUC0-24h Ratio” value ([2]; Week 13, 10 mg/kg bw, F) was 1. The “Cmax Ratio” value ([2]; Week 13, 10 mg/kg bw, F) was 1, the “ACUM Ratio” value ([2]; Week 13, 10 mg/kg bw, M) was 1.04 and the AUC0-24h/dose ([2]; Week 13, 10 mg/kg bw, M) was 12.3 ng·h/mL/mg/kg. For the same compound, the “AUC0-24h Ratio” value ([2]; Week 13, 10 mg/kg bw, M) was 1, the “Cmax Ratio” value ([2]; Week 13, 10 mg/kg bw, M) was 1 and the “ACUM Ratio” value ([2]; Week 13, 30 mg/kg bw, F) was 0.79. The AUC0-24h/dose ([2]; Week 13, 30 mg/kg bw, F) was 11.5 ng·h/mL/mg/kg, the “AUC0-24h Ratio” value ([2]; Week 13, 30 mg/kg bw, F) was 2.8 and the “Cmax Ratio” value ([2]; Week 13, 30 mg/kg bw, F) was 2.4. For the same compound, the “ACUM Ratio” value ([2]; Week 13, 30 mg/kg bw, M) was 1.03, the AUC0-24h/dose ([2]; Week 13, 30 mg/kg bw, M) was 10.2 ng·h/mL/mg/kg and the “AUC0-24h Ratio” value ([2]; Week 13, 30 mg/kg bw, M) was 2.5. The “Cmax Ratio” value ([2]; Week 13, 30 mg/kg bw, M) was 3.1, the “ACUM Ratio” value ([2]; Week 13, 100 mg/kg bw, F) was 1.11 and the AUC0-24h/dose ([2]; Week 13, 100 mg/kg bw, F) was 16.7 ng·h/mL/mg/kg. The “AUC0-24h Ratio” value ([2]; Week 13, 100 mg/kg bw, F) was 13.4, the “Cmax Ratio” value ([2]; Week 13, 100 mg/kg bw, F) was 12.9 and the “ACUM Ratio” value ([2]; Week 13, 100 mg/kg bw, M) was 1.10. The AUC0-24h/dose ([2]; Week 13, 100 mg/kg bw, M) was 9.25 ng·h/mL/mg/kg, the “AUC0-24h Ratio” value ([2]; Week 13, 100 mg/kg bw, M) was 7.5 and the “Cmax Ratio” value ([2]; Week 13, 100 mg/kg bw, M) was 9.1. The AUC(0-t) [2, 3] was 122 ng·h/mL, the AUC(0-t) [2, 4] was 125 ng·h/mL and the Cmax [2, 3] was 7.22 ng/mL. The Cmax [2, 4] was 8.32 ng/mL, the AUC(0-t) [2, 5] was 436 ng·h/mL and the AUC(0-t) [2, 6] was 344 ng·h/mL. It also gave a Cmax [2, 5] of 27.7 ng/mL, a Cmax [2, 6] of 19.8 ng/mL and an AUC(0-t) [2, 7] of 1500 ng·h/mL. For the same compound, the AUC(0-t) [2, 8] was 1670 ng·h/mL, the Cmax [2, 7] was 99 ng/mL and the Cmax [2, 8] was 107 ng/mL. For the same compound, the AUC(0-t) ([2]; Sprague-Dawley, 10 mg/kg, Week 6, 10 mg/kg bw, F) was 113 ng·h/mL.
